In ChEMBL document CHEMBL2375313, “Synthesis, in vitro antitumor evaluation and DNA-binding study of novel tetrahydroquinolines and some derived tricyclic and tetracyclic ring systems” (Eur J Med Chem, 2013):

How the values were obtained:
Assay type in all cases: functional
SK-MEL-2 = test: Cytotoxicity against human SK-MEL-2 cells assessed as growth inhibition at 10 uM after 48 hrs by sulphorhodamine B assay; conditions: SK-MEL-2, 48 h, read-out: GI
How it was run: (§1)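 NCI-60 one-dose screen per the NCI Drug Evaluation Branch protocol. Cells given a single 10 µM concentration with 48 h continuous exposure. Growth estimated by sulphorhodamine B protein assay. Result expressed as percentage growth inhibition relative to untreated growth.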

PC-3 = test: Cytotoxicity against human PC3 cells assessed as growth inhibition at 10 uM after 48 hrs by sulphorhodamine B assay; conditions: PC-3, 48 h, read-out: GI; how it was run: as §1
SK-MEL-5 = test: Cytotoxicity against human SK-MEL-5 cells assessed as growth inhibition at 10 uM after 48 hrs by sulphorhodamine B assay; conditions: SK-MEL-5, 48 h, read-out: GI; how it was run: as §1
OVCAR-5 = test: Cytotoxicity against human OVCAR5 cells assessed as growth inhibition at 10 uM after 48 hrs by sulphorhodamine B assay; conditions: OVCAR-5, 48 h, read-out: GI; how it was run: as §1
SNB-19 = test: Cytotoxicity against human SNB19 cells assessed as growth inhibition at 10 uM after 48 hrs by sulphorhodamine B assay; conditions: SNB-19, 48 h, read-out: GI; how it was run: as §1
Hs-578T = test: Cytotoxicity against human Hs578T cells assessed as growth inhibition at 10 uM after 48 hrs by sulphorhodamine B assay; conditions: read-out: GI; how it was run: as §1
A549 = test: Cytotoxicity against human A549 cells assessed as growth inhibition at 10 uM after 48 hrs by sulphorhodamine B assay; conditions: A549, 48 h, read-out: GI; how it was run: as §1
MOLT-4 = test: Cytotoxicity against human MOLT4 cells assessed as growth inhibition at 10 uM after 48 hrs by sulphorhodamine B assay; conditions: MOLT-4, 48 h, read-out: GI; how it was run: as §1
ACHN = test: Cytotoxicity against human ACHN cells assessed as growth inhibition at 10 uM after 48 hrs by sulphorhodamine B assay; conditions: read-out: GI; how it was run: as §1
LOX IMVI = test: Cytotoxicity against human LOXIMVI cells assessed as growth inhibition at 10 uM after 48 hrs by sulphorhodamine B assay; conditions: read-out: GI; how it was run: as §1
MDA-MB-435 = test: Cytotoxicity against human MDA-MB-435 cells assessed as growth inhibition at 10 uM after 48 hrs by sulphorhodamine B assay; conditions: MDA-MB-435, 48 h, read-out: GI; how it was run: as §1
UACC-62 = test: Cytotoxicity against human UACC62 cells assessed as growth inhibition at 10 uM after 48 hrs by sulphorhodamine B assay; conditions: UACC-62, 48 h, read-out: GI; how it was run: as §1
CCRF-CEM = test: Cytotoxicity against human CCRF-CEM cells assessed as growth inhibition at 10 uM after 48 hrs by sulphorhodamine B assay; conditions: read-out: GI; how it was run: as §1
SF-268 = test: Cytotoxicity against human SF268 cells assessed as growth inhibition at 10 uM after 48 hrs by sulphorhodamine B assay; conditions: SF-268, 48 h, read-out: GI; how it was run: as §1
HL-60(TB) = test: Cytotoxicity against human HL-60(TB) cells assessed as growth inhibition at 10 uM after 48 hrs by sulphorhodamine B assay; conditions: HL-60, 48 h, read-out: GI
How it was run: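 NCI-60 one-dose primary screen run to the Drug Evaluation Branch protocol. Cells are exposed to a single 10 µM concentration for 48 h continuously, and growth is read by SRB protein assay. Data are reported as percent growth of treated cells, expressed as % growth inhibition.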

HCT-15 = test: Cytotoxicity against human HCT15 cells assessed as growth inhibition at 10 uM after 48 hrs by sulphorhodamine B assay; conditions: HCT-15, 48 h, read-out: GI; how it was run: as §1
RXF 393 = test: Cytotoxicity against human RXF393 cells assessed as growth inhibition at 10 uM after 48 hrs by sulphorhodamine B assay; conditions: RXF 393, 48 h, read-out: GI; how it was run: as §1
NCI-H522 = test: Cytotoxicity against human NCI-H522 cells assessed as growth inhibition at 10 uM after 48 hrs by sulphorhodamine B assay; conditions: NCI-H522, 48 h, read-out: GI; how it was run: as §1
SR = test: Cytotoxicity against human SR cells assessed as growth inhibition at 10 uM after 48 hrs by sulphorhodamine B assay; conditions: read-out: GI; how it was run: as §1
NCI-H23 = test: Cytotoxicity against human NCI-H23 cells assessed as growth inhibition at 10 uM after 48 hrs by sulphorhodamine B assay; conditions: NCI-H23, 48 h, read-out: GI; how it was run: as §1
HT-29 = test: Cytotoxicity against human HT-29 cells assessed as growth inhibition at 10 uM after 48 hrs by sulphorhodamine B assay; conditions: HT-29, 48 h, read-out: GI; how it was run: as §1
SK-OV-3 = test: Cytotoxicity against human SKOV3 cells assessed as growth inhibition at 10 uM after 48 hrs by sulphorhodamine B assay; conditions: SK-OV-3, 48 h, read-out: GI; how it was run: as §1
U-251 = test: Cytotoxicity against human U251 cells assessed as growth inhibition at 10 uM after 48 hrs by sulphorhodamine B assay; conditions: U-251, 48 h, read-out: GI; how it was run: as §1
MDA-MB-468 = test: Cytotoxicity against human MDA-MB-468 cells assessed as growth inhibition at 10 uM after 48 hrs by sulphorhodamine B assay; conditions: MDA-MB-468, 48 h, read-out: GI; how it was run: as §1
RPMI-8226 = test: Cytotoxicity against human RPMI8226 cells assessed as growth inhibition at 10 uM after 48 hrs by sulphorhodamine B assay; conditions: RPMI-8226, 48 h, read-out: GI; how it was run: as §1
CAKI-1 = test: Cytotoxicity against human Caki1 cells assessed as growth inhibition at 10 uM after 48 hrs by sulphorhodamine B assay; conditions: CAKI-1, 48 h, read-out: GI; how it was run: as §1
T47D = test: Cytotoxicity against human T47D cells assessed as growth inhibition at 10 uM after 48 hrs by sulphorhodamine B assay; conditions: read-out: GI; how it was run: as §1
MCF7 = test: Cytotoxicity against human MCF7 cells assessed as growth inhibition at 10 uM after 48 hrs by sulphorhodamine B assay; conditions: MCF7, 48 h, read-out: GI; how it was run: as §1
A498 = test: Cytotoxicity against human A498 cells assessed as growth inhibition at 10 uM after 48 hrs by sulphorhodamine B assay; conditions: A498, 48 h, read-out: GI; how it was run: as §1
OVCAR-4 = test: Cytotoxicity against human OVCAR4 cells assessed as growth inhibition at 10 uM after 48 hrs by sulphorhodamine B assay; conditions: OVCAR-4, 48 h, read-out: GI; how it was run: as §1
NCI/ADR-RES = test: Cytotoxicity against human NCI/ADR-RES cells assessed as growth inhibition at 10 uM after 48 hrs by sulphorhodamine B assay; conditions: read-out: GI; how it was run: as §1
DU-145 = test: Cytotoxicity against human DU145 cells assessed as growth inhibition at 10 uM after 48 hrs by sulphorhodamine B assay; conditions: DU-145, 48 h, read-out: GI; how it was run: as §1
HCT-116 = test: Cytotoxicity against human HCT116 cells assessed as growth inhibition at 10 uM after 48 hrs by sulphorhodamine B assay; conditions: HCT-116, 48 h, read-out: GI; how it was run: as §1
K562 = test: Cytotoxicity against human K562 cells assessed as growth inhibition at 10 uM after 48 hrs by sulphorhodamine B assay; conditions: K562, 48 h, read-out: GI; how it was run: as §1
UO-31 = test: Cytotoxicity against human UO31 cells assessed as growth inhibition at 10 uM after 48 hrs by sulphorhodamine B assay; conditions: UO-31, 48 h, read-out: GI; how it was run: as §1
M14 = test: Cytotoxicity against human M14 cells assessed as growth inhibition at 10 uM after 48 hrs by sulphorhodamine B assay; conditions: M14, 48 h, read-out: GI; how it was run: as §1
SNB-75 = test: Cytotoxicity against human SNB75 cells assessed as growth inhibition at 10 uM after 48 hrs by sulphorhodamine B assay; conditions: SNB-75, 48 h, read-out: GI; how it was run: as §1
HOP-92 = test: Cytotoxicity against human HOP92 cells assessed as growth inhibition at 10 uM after 48 hrs by sulphorhodamine B assay; conditions: HOP-92, 48 h, read-out: GI; how it was run: as §1
SF-295 = test: Cytotoxicity against human SF295 cells assessed as growth inhibition at 10 uM after 48 hrs by sulphorhodamine B assay; conditions: SF-295, 48 h, read-out: GI; how it was run: as §1
[1] = Cytotoxicity against human EKVX cells assessed as growth inhibition at 10 uM after 48 hrs by sulphorhodamine B assay; conditions: read-out: GI; how it was run: as §1
IGROV-1 = test: Cytotoxicity against human IGROV1 cells assessed as growth inhibition at 10 uM after 48 hrs by sulphorhodamine B assay; conditions: IGROV-1, 48 h, read-out: GI; how it was run: as §1

COc1ccc(-c2c3c(nc4ncn5ncnc5c24)C(C)CCC3)cc1 (stereo unspecified) gave an inhibition of growth at 10 µM (SK-MEL-2) of less than 10%, an inhibition of growth at 10 µM (PC-3) of 13% and an inhibition of growth at 10 µM (SK-MEL-5) of less than 10%. It also gave an inhibition of growth at 10 µM (OVCAR-5) of less than 10%, an inhibition of growth at 10 µM (SNB-19) of less than 10% and an inhibition of growth at 10 µM (Hs-578T) of less than 10%. It also gave an inhibition of growth at 10 µM (A549) of less than 10%, an inhibition of growth at 10 µM (MOLT-4) of 19% and an inhibition of growth at 10 µM (ACHN) of less than 10%. For the same compound, the inhibition of growth at 10 µM (LOX IMVI) was 15%, the inhibition of growth at 10 µM (MDA-MB-435) was less than 10% and the inhibition of growth at 10 µM (UACC-62) was 18.3%. The inhibition of growth at 10 µM (CCRF-CEM) was less than 10%, the inhibition of growth at 10 µM (SF-268) was less than 10% and the inhibition of growth at 10 µM (HL-60(TB)) was less than 10%. For the same compound, the inhibition of growth at 10 µM (HCT-15) was less than 10%, the inhibition of growth at 10 µM (RXF 393) was less than 10% and the inhibition of growth at 10 µM (NCI-H522) was less than 10%. The inhibition of growth at 10 µM (SR) was 17.8%, the inhibition of growth at 10 µM (NCI-H23) was less than 10% and the inhibition of growth at 10 µM (HT-29) was less than 10%. The inhibition of growth at 10 µM (SK-OV-3) was less than 10%, the inhibition of growth at 10 µM (U-251) was less than 10% and the inhibition of growth at 10 µM (MDA-MB-468) was less than 10%. The inhibition of growth at 10 µM (RPMI-8226) was 31%, the inhibition of growth at 10 µM (CAKI-1) was less than 10% and the inhibition of growth at 10 µM (T47D) was less than 10%. For the same compound, the inhibition of growth at 10 µM (MCF7) was less than 10%, the inhibition of growth at 10 µM (A498) was 13.5% and the inhibition of growth at 10 µM (OVCAR-4) was less than 10%. The inhibition of growth at 10 µM (NCI/ADR-RES) was less than 10%, the inhibition of growth at 10 µM (DU-145) was less than 10% and the inhibition of growth at 10 µM (HCT-116) was less than 10%. It also gave an inhibition of growth at 10 µM (K562) of less than 10%, an inhibition of growth at 10 µM (UO-31) of less than 10% and an inhibition of growth at 10 µM (M14) of less than 10%. It also gave an inhibition of growth at 10 µM (SNB-75) of less than 10%, an inhibition of growth at 10 µM (HOP-92) of less than 10% and an inhibition of growth at 10 µM (SF-295) of less than 10%. The inhibition of growth at 10 µM [1] was less than 10% and the inhibition of growth at 10 µM (IGROV-1) was 10.6%.
